Reference: ChEMBL document CHEMBL1131631, “Piperazinyl oxazolidinone antibacterial agents containing a pyridine, diazene, or triazene heteroaromatic ring” (1998)
≈ marks a conversion by molar mass, not a printed value.

Tests used:
[1] = test system: Streptococcus pneumoniae; test: Minimum inhibitory concentration Streptococcus pneumoniae UC9912; type: functional
Summary of the method: (§1)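 MIC in µg/mL. S. aureus UC 9213 is methicillin-susceptible, and S. aureus UC 6685 and S. epidermidis UC 12084 are methicillin-resistant. E. faecalis UC 9217 and S. pneumoniae UC 9912 were also tested.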

[2] = test system: Caco-2; test: (§2) permeability assessment across a monolayer of caco-2 cells in absence of GSH in aqueous base.; type: functional, Homo sapiens
[3] = test system: Mus musculus; test: compound was tested against Staphylococcus aureus UC9213 the eperezolid administered (PO) in mouse positive control expressed as ED50 values.
[4] = test system: Mus musculus; test: Compound was tested against Staphylococcus aureus UC9213 after po administration in mouse; type: functional
Summary of the method: (§3)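 Lethal systemic S. aureus infection in mice, with oral dosing. The ED50 is the dose in mg/kg body weight per dose that reduces mortality by 50%. The 95% confidence limits are −50% and +100% of the nominal value.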

[5] = test system: Staphylococcus aureus; test: Minimum inhibitory concentration against Staphylococcus aureus UC6685; type: functional; summary of the method: as §1
[6] = test system: Caco-2; test: (§4) permeability assessment across a monolayer of caco-2 cells in presence of GSH in aqueous base.; type: functional, Homo sapiens
[7] = test system: Caco-2; test: (§5) permeability assessment across […]; type: functional, Homo sapiens
[8] = test system: Enterococcus faecalis; test: Minimum inhibitory concentration against Enterococcus faecalis UC9217; type: functional; summary of the method: as §1
[9] = test system: Staphylococcus epidermidis; test: Minimum inhibitory concentration against Staphylococcus epidermis UC12084; type: functional; summary of the method: as §1
[10] = test system: Staphylococcus aureus; test: Minimum inhibitory concentration against Staphylococcus aureus UC9213; type: functional; summary of the method: as §1
[11] = test system: Caco-2; test: as §4; type: functional
[12] = test system: Caco-2; test: as §2; type: functional
[13] = test system: Staphylococcus aureus; test: compound was tested against Staphylococcus aureus UC9213 the eperezolid administered positive control expressed as ED50 values.; type: functional
Summary of the method: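 Eperezolid was given orally in the same lethal systemic mouse S. aureus trial as the test agents. The ED50 is the mg/kg/dose that reduces mortality by 50%.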

[14] = test system: Caco-2; test: as §5; type: functional
[15] = test system: Caco-2; test: as §5; type: functional; remark: listed apart in the source
[16] = test system: Staphylococcus aureus; test: compound was tested against Staphylococcus aureus UC9213 after po administration.; type: functional; summary of the method: as §3

Compound | MIC [1] | MIC [5] | MIC [8] | MIC [9] | MIC [10] | [A] [2] | ED50 [3] | ED50 [4] | [A] [6] | [EA] [7] | [A] [11] | [A] [12] | ED50 [13] | [EA] [14] | [EA] [15] | ED50 [16]
CCCOc1nc(Cl)nc(N2CCN(c3ccc(N4C[C@H](CNC(C)=O)OC4=O)cc3F)CC2)n1 | 2 µg/mL (≈ 3.94 µM) | 8 µg/mL (≈ 15.7 µM) | 8 µg/mL (≈ 15.7 µM) | 8 µg/mL (≈ 15.7 µM) | 16 µg/mL (≈ 31.5 µM) | – | – | – | – | – | – | – | – | – | – | –
CC(=O)NC[C@H]1CN(c2ccc(N3CCN(c4nc(C)cc(C)c4C#N)CC3)c(F)c2)C(=O)O1 | 1 µg/mL (≈ 2.14 µM) | 4 µg/mL (≈ 8.57 µM) | 4 µg/mL (≈ 8.57 µM) | 2 µg/mL (≈ 4.29 µM) | 4 µg/mL (≈ 8.57 µM) | – | – | – | – | – | – | – | – | – | – | –
CC(=O)NC[C@H]1CN(c2ccc(N3CCN(c4ncccc4C#N)CC3)c(F)c2)C(=O)O1 | 0.5 µg/mL (≈ 1.14 µM) | 2 µg/mL (≈ 4.56 µM) | 1 µg/mL (≈ 2.28 µM) | 0.5 µg/mL (≈ 1.14 µM) | 2 µg/mL (≈ 4.56 µM) | – | 3.2 mg/kg | > 20 mg/kg | – | – | – | – | – | – | – | –
CC(=O)NC[C@H]1CN(c2ccc(N3CCN(c4c(Cl)c(Cl)nc(Cl)c4Cl)CC3)c(F)c2)C(=O)O1 | > 16 µg/mL | > 16 µg/mL | > 16 µg/mL | > 16 µg/mL | > 16 µg/mL | – | – | – | – | – | – | – | – | – | – | –
CC(=O)NC[C@H]1CN(c2ccc(N3CCN(c4cccnn4)CC3)c(F)c2)C(=O)O1 | 0.5 µg/mL (≈ 1.21 µM) | 2 µg/mL (≈ 4.83 µM) | 2 µg/mL (≈ 4.83 µM) | 0.5 µg/mL (≈ 1.21 µM) | 4 µg/mL (≈ 9.65 µM) | – | 8.7 mg/kg | 8.8 mg/kg | 36 µM | – | – | – | – | – | – | –
CC(=O)NC[C@H]1CN(c2ccc(N3CCN(c4ccc(C#N)cn4)CC3)c(F)c2)C(=O)O1 | 0.5 µg/mL (≈ 1.14 µM) | 2 µg/mL (≈ 4.56 µM) | 1 µg/mL (≈ 2.28 µM) | 0.5 µg/mL (≈ 1.14 µM) | 2 µg/mL (≈ 4.56 µM) | – | 5.8 mg/kg | 6.8 mg/kg | – | – | – | – | – | – | – | –
CC(=O)NC[C@H]1CN(c2ccc(N3CCN(c4cccc(Br)n4)CC3)c(F)c2)C(=O)O1 | 0.5 µg/mL (≈ 1.02 µM) | 1 µg/mL (≈ 2.03 µM) | 1 µg/mL (≈ 2.03 µM) | 0.5 µg/mL (≈ 1.02 µM) | 2 µg/mL (≈ 4.06 µM) | 2.6 µM | – | – | 2.6 µM | 50 µM | – | – | 2.7 mg/kg | – | – | > 20 mg/kg
CC(=O)NC[C@H]1CN(c2ccc(N3CCN(c4nc(N)nc(N)n4)CC3)c(F)c2)C(=O)O1 | 0.5 µg/mL (≈ 1.12 µM) | 4 µg/mL (≈ 8.98 µM) | 2 µg/mL (≈ 4.49 µM) | 1 µg/mL (≈ 2.24 µM) | 4 µg/mL (≈ 8.98 µM) | – | 4.4 mg/kg | > 20 mg/kg | – | – | – | – | – | – | – | –

The next lines start with results.

MIC [1] | MIC [5] | MIC [8] | MIC [9] | MIC [10] | Compound | [A] [2] | ED50 [3] | ED50 [4] | [A] [6] | [EA] [7] | [A] [11] | [A] [12] | ED50 [13] | [EA] [14] | [EA] [15] | ED50 [16]
0.5 µg/mL (≈ 1.21 µM) | 2 µg/mL (≈ 4.83 µM) | 1 µg/mL (≈ 2.41 µM) | 1 µg/mL (≈ 2.41 µM) | 2 µg/mL (≈ 4.83 µM) | CC(=O)NC[C@H]1CN(c2ccc(N3CCN(c4ccncn4)CC3)c(F)c2)C(=O)O1 | 40 µM | 1.8 mg/kg | 4.4 mg/kg | 40 µM | 50 µM | – | – | – | – | – | –
0.5 µg/mL (≈ 1.16 µM) | 2 µg/mL (≈ 4.64 µM) | 2 µg/mL (≈ 4.64 µM) | 1 µg/mL (≈ 2.32 µM) | 2 µg/mL (≈ 4.64 µM) | CC(=O)NC[C@H]1CN(c2ccc(N3CCN(c4cccc(F)n4)CC3)c(F)c2)C(=O)O1 | – | – | – | – | – | – | – | – | – | – | –
0.5 µg/mL (≈ 1.07 µM) | 2 µg/mL (≈ 4.28 µM) | 2 µg/mL (≈ 4.28 µM) | 1 µg/mL (≈ 2.14 µM) | 2 µg/mL (≈ 4.28 µM) | CC(=O)NC[C@H]1CN(c2ccc(N3CCN(c4nc(F)c(F)cc4F)CC3)c(F)c2)C(=O)O1 | – | – | – | – | – | – | – | – | – | – | –
0.25 µg/mL (≈ 0.585 µM) | 2 µg/mL (≈ 4.68 µM) | 2 µg/mL (≈ 4.68 µM) | 0.5 µg/mL (≈ 1.17 µM) | 4 µg/mL (≈ 9.36 µM) | CC(=O)NC[C@H]1CN(c2ccc(N3CCN(c4ccnc(C)c4)CC3)c(F)c2)C(=O)O1 | – | – | – | – | – | – | – | – | – | – | –
0.5 µg/mL (≈ 1.03 µM) | 2 µg/mL (≈ 4.14 µM) | 2 µg/mL (≈ 4.14 µM) | 1 µg/mL (≈ 2.07 µM) | 2 µg/mL (≈ 4.14 µM) | CC(=O)NC[C@H]1CN(c2ccc(N3CCN(c4cnnc(Cl)c4Cl)CC3)c(F)c2)C(=O)O1 | – | – | – | – | – | 34 µM | 34 µM | 3.2 mg/kg | 0 µM | 50 µM | > 20 mg/kg
0.5 µg/mL (≈ 1.05 µM) | 2 µg/mL (≈ 4.21 µM) | 1 µg/mL (≈ 2.1 µM) | 1 µg/mL (≈ 2.1 µM) | 4 µg/mL (≈ 8.41 µM) | COc1nc(OC)nc(N2CCN(c3ccc(N4C[C@H](CNC(C)=O)OC4=O)cc3F)CC2)n1 | – | – | – | – | – | – | – | – | – | – | –
< 0.5 µg/mL | 4 µg/mL (≈ 9 µM) | 2 µg/mL (≈ 4.5 µM) | 1 µg/mL (≈ 2.25 µM) | 8 µg/mL (≈ 18 µM) | CC(=O)NC[C@H]1CN(c2ccc(N3CCN(c4cc(N)nc(N)n4)CC3)c(F)c2)C(=O)O1 | – | – | – | – | – | – | – | – | – | – | –
0.25 µg/mL (≈ 0.539 µM) | 2 µg/mL (≈ 4.31 µM) | 2 µg/mL (≈ 4.31 µM) | 0.5 µg/mL (≈ 1.08 µM) | 2 µg/mL (≈ 4.31 µM) | CC(=O)NC[C@H]1CN(c2ccc(N3CCN(c4ccnc5ccccc45)CC3)c(F)c2)C(=O)O1 | – | – | – | – | – | – | – | – | – | – | –
